Most compounds without a hit are left out; they make up all but 1.2% or so of the library.
EBNA-1 inh = blocks EBNA-1 binding to DNA. EBNA-1 DNA binding, fluorescence polarization. 300,000 compounds, 0.34% hits. inhibition, % at 14.8 µM. AID 1950; in the data active = inhibition above about 28%
NS3 helicase inh = blocks Hepatitis C virus NS3 helicase unwinding. NS3 helicase DNA unwinding, Cy5 molecular beacon fluorescence. inhibition, % at 10.9 µM. 290,000 compounds, 0.56% hits. AID 1800;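 active = inhibition above the mean of all tested compounds plus 3 SD, set per campaign, cut at about 35% in these data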;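 note: 0% = DMSO wells and 100% = thioflavine S control wells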
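Test system: hepatitis C virus NS3 helicase domain fragment enzyme. Also added: annealed dual-labelled DNA beacon duplex, ATP-started. Timing: 60 min unwinding reaction at 25 °C after ATP addition. Technique: Cy5 fluorescence. Measure: % inhibition of unwinding.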
ZTA counter = counter-screen for EBNA-1 inhibitors: inhibitors of Epstein-Barr virus ZTA; ZTA-DNA binding, fluorescence polarization; inhibition, % at 11 µM; 320,000 compounds, 0.15% hits; AID 2234; in the data active = inhibition above about 33%
Target sequence (P03206 whole entry, looked up): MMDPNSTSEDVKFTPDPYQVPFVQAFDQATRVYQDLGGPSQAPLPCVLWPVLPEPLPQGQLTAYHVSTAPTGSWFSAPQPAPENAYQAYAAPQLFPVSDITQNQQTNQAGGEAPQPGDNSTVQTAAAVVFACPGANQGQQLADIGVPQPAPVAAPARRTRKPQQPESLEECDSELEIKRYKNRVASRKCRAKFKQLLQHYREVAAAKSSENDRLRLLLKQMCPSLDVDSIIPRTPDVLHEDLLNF
core dimer inh = blocks dimerization of HCV core protein. TR-FRET GST/Flag-core106 dimerization, 1536-well. inhibition, % at 5 µM. 300,000 compounds, 0.33% hits. AID 1899;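 active = inhibition above the mean of all tested compounds plus 3 SD, set per screening campaign, cut at about 45% in these data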
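Assay system – GST-tagged and Flag-tagged HCV core protein residues 1-106 · Quantity – core106 proteins, GST 13.5 nM and Flag 17 nM · Benchmarks – unlabelled core106 and no-GST-core106 wells · Read-out basis – percent inhibition of core106 dimerization signal · Detection – time-resolved FRET, ex 340 nm, em 617 and 671 nm · Schedule – 4 h at 22.5 °C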
NS3 hel confirm = HCV NS3 helicase inhibition, confirmation assay. shares compounds with NS3 helicase inh. NS3 helicase DNA unwinding, Cy5 molecular beacon fluorescence. inhibition, % at 10.9 µM. 1,600 compounds, 31% hits. AID 1943;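 active = inhibition above the mean of all tested compounds plus 3 SD, cutoff set per campaign, cut at about 36% in these data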
FID counter trip = counter-screen for HCV NS3 helicase inhibitors: DNA intercalator displacement; shares compounds with NS3 helicase inh; 1,600 compounds, 4% hits; DNA fluorescent intercalator displacement, fluorescence; inhibition, % at 7.9 µM; in the data active = inhibition above about 37%;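 note: 0% = vehicle and 100% = reference compound; higher means more displacement of ethidium bromide from the DNA hairpin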
DNA FID DR = counter-screen for HCV NS3 helicase inhibitors: DNA intercalator displacement dose response; 120 tested, under 10 active; AID 2172; fluorescent intercalator displacement from DNA, fluorescence; IC50, µM; shares compounds with NS3 helicase inh; call rule not given here
Numbers without * were called inactive; i = inactive; / = no result given.

SMILES	EBNA-1 inh	NS3 helicase inh	ZTA counter	core dimer inh	NS3 hel confirm	FID counter trip	others
CCc1nc(NC(=O)NS(=O)(=O)c2ccccc2C(=O)OC)nc(OC)n1	-9	-4	-3	-1	/	/
CCOc1ccc(Cn2nnc(-c3ccc(S(C)(=O)=O)cc3)n2)cc1OCC	/	/	-10	/	/	/
COC(=O)CN1C(=O)[C@H]2[C@@H](c3ccc(C)o3)N3C(=O)CN(CCO)C(=O)[C@@]3(Cc3ccccc3)[C@H]2C1=O	-3	45*	22	3	-7	3
CCOC(=O)c1nn(-c2ccccc2C)c2nc(-c3ccc(C)cc3)c(C#N)c(=O)n12	9	1	6	27	/	/
Cc1nc(N/N=C/c2ccc(Br)cc2)cc(N2CCOCC2)n1	4	-36	8	-7	/	/
N=C1/C(=C/c2cccs2)C(=O)N=C2SN=C(SCc3ccccc3)N12	-3	18	-11	1	/	/
N#Cc1ccc(-c2ccco2)nc1SCC(=O)c1ccc(Cl)cc1	2	38*	28	8	12	14
O=C1C(=O)N(Cc2cccnc2)C(c2cccc(O)c2)/C1=C(\O)c1ccc2c(c1)OCCO2 (stereo not drawn)	-7	3	-12	-3	/	/
COc1ccc2oc(C(=O)Nc3ccccc3N3CCOCC3)c(C)c2c1	14	/	-11	23	/	/
O=C(C1=C(O)C(=O)N(CCc2ccccc2)C1c1ccncc1)c1cc2ccccc2o1 (stereo not drawn)	-26	39*	-1	17	13	-28
O=C1/C(=C/C=C/c2ccco2)SC(=S)N1c1ccc(O)cc1	22	51*	23	74*	91*	21	DNA FID DR=i
CCOC(=O)c1c(NC(=O)C2C3C=CC(C3)C2C(=O)O)sc2c1CCC(C)C2 (stereo not drawn)	4	37*	21	13	75*	-31
O=C1[C@H]2[C@@H](c3ccc(F)cc3)N3C(=O)N(c4cccc(Br)c4)C(=O)[C@@]3(Cc3ccccc3)[C@H]2C(=O)N1C1CCCCC1	10	/	4	12	/	/
COCCNC(=O)c1cc2c(=O)[nH]c3ccccc3c2s1	-13	70*	-19	6	-8	4
Cc1cc(C)c(S(=O)(=O)N2CCOC2CNC(=O)C(=O)NCCc2ccc(S(N)(=O)=O)cc2)c(C)c1 (stereo not drawn)	-8	0	-9	50*	/	/
O=C(Nc1nnc(-c2ccc3c(c2)CCCC3)o1)c1ccc(Cl)cc1Cl	4	72*	6	41	72*	-25
COc1cc(/C=C2\SC(=S)N(NS(=O)(=O)c3ccccc3)C2=O)cc(OC)c1OC	-1	24	8	7	/	/
CC(C)c1ccc(C2CC(=O)N3CN(C)CSC3=C2C#N)cc1 (stereo not drawn)	6	45*	6	-3	25	-5
CCNc1ccccc1CP(=O)(c1ccccc1)c1ccccc1O (stereo not drawn)	10	64*	0	26	-1	7
C=Cc1ccc2c(c1)N(C)C(=C)S2	3	3	10	1	/	/
CN(Cc1ccccc1)C(=O)c1ccc(NC(=O)Cc2cccc(NC(=O)C3CCCN(C(=O)C4CCCCC4)C3)c2)cc1 (stereo not drawn)	/	/	10	/	/	/
CN(Cc1ccco1)S(=O)(=O)c1nnc(NC(=O)c2ccc(F)cc2)s1	4	15	3	5	/	/
CCOC(=O)N1CCN(Cc2nc3c(c(=O)n(C)c(=O)n3C)n2Cc2ccccc2C)CC1	-1	61*	11	-1	-15	-44
Cc1c(NC(=O)CN2C(=O)NC(C)(c3ccccc3Cl)C2=O)c(=O)n(-c2ccccc2)n1C (stereo not drawn)	8	11	4	4	/	/
Cc1cc(NC(=O)COC(=O)c2cc([N+](=O)[O-])ccc2N2CCOCC2)ccc1Br	6	/	6	1	/	/
SMILES	EBNA-1 inh	NS3 helicase inh	ZTA counter	core dimer inh	NS3 hel confirm	FID counter trip	others
CCCCC(NC(=O)Cc1c(C)c2cc3c4c(oc3cc2oc1=O)CCCC4)C(=O)O (stereo not drawn)	9	40*	-7	5	51*	-12
O=C(O)CN1C(=O)/C(=C\c2ccccc2OCc2ccc(Cl)cc2Cl)SC1=S	24	47*	26	21	66*	32
CCc1cccc(CC)c1NC(=O)CN1C2CCCC1CC(NC(=O)Nc1cccc(OC)c1)C2 (stereo not drawn)	-10	-7	-4	5	/	/
CCOc1ccc(C(=O)Nc2nnc(S(=O)(=O)N(C)Cc3ccco3)s2)cc1	-12	57*	-4	2	2	-5
COc1ccc(S(=O)(=O)N2CCOC2CNC(=O)C(=O)NCc2ccc(F)cc2)cc1OC (stereo not drawn)	9	8	23	8	/	/
Cc1ccc(N2C(=O)C3CCC(C)(C2=O)C3(C)C)cc1 (stereo not drawn)	4	-3	7	4	/	/
O=C(NCC1CCCCC1)c1cc(S(=O)(=O)N2CCOCC2)ccc1F	/	/	4	/	/	/
